Screens (PubChem)
Rad51 HR inh: blocks human Rad51 in homologous recombination | hRad51 DNA strand exchange, fluorescence dequenching | inhibition, % at 10 µM | hit rate 0.085% among 200,000 | AID 1385;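 active means inhibition above 40% at the single screening dose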;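 further: 0% = DMSO control wells and 100% = blanks with heterologous ssDNA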
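material = hRad51 filaments on single-stranded DNA | reagent = Donor/quencher-labelled 47-bp dsDNA substrate | compound = 10 µM final, single point | schedule = strand-exchange reaction 15 min at room temperature | measured by = fluorescein emission 520 nm, excitation 485 nm | read-out basis = % inhibition versus plate control and blank means | benchmarks = plate controls and plate blanks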
Arbovirus inh: antivirals against arbovirus infection; arbovirus infection cell-based antiviral screen; inhibition, % at 10 µM; hit rate 0.37% among 200,000; AID 1251; in the data active means inhibition above about 30%
Wee1 degr inh: human Wee1 degradation inhibition, primary screen. HeLa Luc-Wee1K328M stability, luciferase luminescence; 100% = proteasome inhibitor MG132 effect. reporter increase, % at 5 µM. hit rate 1.2% among 220,000. AID 1321;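 active means activation above the mean of all tested compounds plus 3 SD, set per screening run, cut at about 8.8% in these data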;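 further: cells exposed to compound for 20 h before luminescence read; 0% = DMSO alone and 100% = MG132 at 30 µM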
Target sequence (P30291 whole entry K328M): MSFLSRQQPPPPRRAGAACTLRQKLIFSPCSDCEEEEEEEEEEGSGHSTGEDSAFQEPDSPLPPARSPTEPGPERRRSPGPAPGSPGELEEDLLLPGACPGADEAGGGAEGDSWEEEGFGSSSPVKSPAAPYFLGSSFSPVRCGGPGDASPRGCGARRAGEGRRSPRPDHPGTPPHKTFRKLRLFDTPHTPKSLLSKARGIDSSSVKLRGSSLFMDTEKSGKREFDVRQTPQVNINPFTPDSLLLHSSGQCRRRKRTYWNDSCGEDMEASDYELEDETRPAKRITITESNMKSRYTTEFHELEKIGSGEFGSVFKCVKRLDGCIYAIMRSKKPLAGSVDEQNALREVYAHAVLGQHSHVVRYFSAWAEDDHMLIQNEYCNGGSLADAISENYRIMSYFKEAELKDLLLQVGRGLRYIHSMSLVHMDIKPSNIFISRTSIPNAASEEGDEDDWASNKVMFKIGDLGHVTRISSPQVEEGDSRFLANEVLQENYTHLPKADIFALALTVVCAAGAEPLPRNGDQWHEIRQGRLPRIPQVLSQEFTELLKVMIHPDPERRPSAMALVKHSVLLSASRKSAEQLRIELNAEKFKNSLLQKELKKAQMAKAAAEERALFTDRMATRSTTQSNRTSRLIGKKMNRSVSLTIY
L major viab: Leishmania major promastigote growth inhibition | Leishmania major promastigotes, resazurin fluorescence viability | inhibition, % at 10 µM | hit rate 9% among 200,000 | AID 1063;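 further: promastigotes grown with compound for 44 hours at 28 °C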
CHOP inh: blocks CHOP induction under ER stress | CHO-K1 CHOP-promoter luciferase, tunicamycin-induced, 15-18 h | inhibition, % at 10 µM | hit rate 3.8% among 220,000 | AID 2732;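 active means compounds that reduced the stress-induced luciferase reporter signal by more than about 70% of percent inhibition, limit read from the data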;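 further: 0% = tunicamycin plus vehicle and 100% = wells without tunicamycin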
PKD1 kinase inh: blocks activity of human protein kinase D1. Q15139. PKD1 kinase fluorescence polarization assay. inhibition, % (concentration not given with the values). hit rate 0.056% among 200,000. AID 797
An asterisk follows results filed as active. Rows were chosen to be rich in hits. Some 12% of all compounds tested hit in one or more screens of this group. Unless noted, no stated cut-off is given here; in the data, active means inhibition above about 50%; inactive means the rest.

`c1ccc2sc(Nc3nc4cc5c(cc4s3)OCO5)nc2c1` gave Rad51 HR inh -20, Arbovirus inh 14, Wee1 degr inh 6, L major viab 90*, CHOP inh -42 and PKD1 kinase inh 3.
Screening COc1ccc(-c2nnn(CC(=O)N(CC(=O)NCCC(C)C)c3ccccc3)n2)cc1OC returned Rad51 HR inh 6, Arbovirus inh -2, Wee1 degr inh -3, L major viab 73*, CHOP inh -11 and PKD1 kinase inh -4.
Screening Cc1cc(C)cc(NC(=O)C2(c3ccccc3)CC2(Cl)Cl)c1 (stereo not drawn) returned Rad51 HR inh -3, Arbovirus inh -21, Wee1 degr inh 0, L major viab 9, CHOP inh 49 and PKD1 kinase inh -23.
CC(=O)Nc1ccc(N2CCN(Cc3ccccc3F)CC2)cc1 was read as Rad51 HR inh -11, Arbovirus inh 5, Wee1 degr inh 1, L major viab 50*, CHOP inh 19 and PKD1 kinase inh -3.
For COC(=O)c1ccc(Oc2nc(NC(C)(C)C)nc(N3CCOCC3)n2)cc1 the results were Rad51 HR inh 7, Arbovirus inh 12, Wee1 degr inh -2, L major viab -10, CHOP inh 15 and PKD1 kinase inh -4.
`CCOc1cc(C)nc(NCc2ccccc2)n1` gave Rad51 HR inh 10, Arbovirus inh -18, Wee1 degr inh -1, L major viab 65*, CHOP inh -26 and PKD1 kinase inh 1.
`COc1ccc(OC)c(NC(=O)CCN2CCCC(C)C2)c1` (stereo not drawn) gave Rad51 HR inh 2, Arbovirus inh 4, Wee1 degr inh 0, L major viab 2, CHOP inh 7 and PKD1 kinase inh 2.
Screening C/C(=N\NC(=O)CN1CCN(S(=O)(=O)c2ccc(C)cc2)CC1)c1ccncc1 returned Wee1 degr inh -2 and CHOP inh -28.
CCN(CC)S(=O)(=O)c1ccc(N/N=C/c2ccc(O)cc2O)nc1 was read as Rad51 HR inh -41, Arbovirus inh -33, Wee1 degr inh 4, L major viab 98*, CHOP inh 83* and PKD1 kinase inh -1.
For Cc1ccc2nc(NC(=O)C3CCN(S(=O)(=O)c4cnc[nH]4)CC3)sc2c1 the results were Arbovirus inh 31*, Wee1 degr inh 5, L major viab -5, CHOP inh 27 and PKD1 kinase inh -5.
`Cc1cc(-c2nn(-c3ccccc3F)cc2CN2CCCC(O)C2)c(C)s1` (stereo not drawn) gave Rad51 HR inh 18, Arbovirus inh 5, Wee1 degr inh 2, L major viab 9, CHOP inh 30 and PKD1 kinase inh 3.
COc1ccccc1/C=C(/C(=O)OCC(=O)N(C)Cc1ccccc1)c1ccccc1 was read as Rad51 HR inh 3, Arbovirus inh 6, Wee1 degr inh 5, L major viab 10, CHOP inh 41 and PKD1 kinase inh -6.
Screening CCc1nc(SCC(=O)c2cccs2)c2oc3ccccc3c2n1 returned Rad51 HR inh 1, Arbovirus inh -10, Wee1 degr inh 5, L major viab 3, CHOP inh 14 and PKD1 kinase inh 5.
`Cc1ccc(C(=O)c2cc3c(cc2N)OCCO3)cc1` gave Rad51 HR inh -5, Arbovirus inh -2, Wee1 degr inh -3, L major viab 1, CHOP inh 73* and PKD1 kinase inh 9.
Screening COc1ccc(C(=O)Nc2nnc(-c3cccs3)s2)cc1 returned Rad51 HR inh 7, Arbovirus inh -22, Wee1 degr inh 0, L major viab -2, CHOP inh 70* and PKD1 kinase inh 0.
Cc1ccc(CN2CCN(Cc3cnc(N4CCOCC4)s3)CC2CCO)cc1 (stereo not drawn) was read as Rad51 HR inh 4, Arbovirus inh -4, Wee1 degr inh 3, L major viab -8, CHOP inh -18 and PKD1 kinase inh -2.
Screening O=c1[nH]c(CSc2nc(-c3ccc(F)cc3)cs2)nc2ccccc12 returned Rad51 HR inh -3, Arbovirus inh 5, Wee1 degr inh -3, L major viab 47, CHOP inh 8 and PKD1 kinase inh -11.
For CCN(CC)CCCOC(=O)c1ccc(OC)cc1O the results were Rad51 HR inh 7, Arbovirus inh 2, Wee1 degr inh -1, L major viab 74*, CHOP inh 21 and PKD1 kinase inh -7.
CN(c1ccc(OCC(=O)Nc2nc3ccccc3s2)cc1)S(=O)(=O)c1ccccc1 was read as Rad51 HR inh -3, Arbovirus inh 3, Wee1 degr inh 0, L major viab 4, CHOP inh 20 and PKD1 kinase inh -4.
COc1ccc(C2c3sc(=O)[nH]c3SC3C4CCC(C4)C23)cc1 (stereo not drawn) was read as Rad51 HR inh 5, Arbovirus inh 1, Wee1 degr inh -2, L major viab 19, CHOP inh 88* and PKD1 kinase inh -5.
`C=CCn1c(SCC(=O)NC(=O)NCc2ccco2)nc2sc(CC)cc2c1=O` gave Rad51 HR inh -8, Arbovirus inh 0, Wee1 degr inh 2, L major viab 0, CHOP inh 83* and PKD1 kinase inh -10.
CC(C)C(c1nnnn1C1CCCCC1)N1CCc2ccccc2C1 (stereo not drawn) was read as Rad51 HR inh 3, Arbovirus inh 1, Wee1 degr inh 6, L major viab 67*, CHOP inh -2 and PKD1 kinase inh 0.
For COc1ccc(CNCc2cccc(OC)c2OC)cc1Br the results were Rad51 HR inh 8, Arbovirus inh 12, Wee1 degr inh 3, L major viab 7, CHOP inh 20 and PKD1 kinase inh -7.
`CCn1cc(C(=O)NCCCN2CCCC(C)C2)c(=O)c2cc(S(=O)(=O)N3CCc4ccccc4C3)ccc21` (stereo not drawn) gave Rad51 HR inh 6, Arbovirus inh -32, Wee1 degr inh 0, L major viab 100*, CHOP inh 20 and PKD1 kinase inh -11.
For Cc1ccc(CN2CCN(Cc3nc(C(C)C)cs3)CC2CCO)cc1 (stereo not drawn) the results were Rad51 HR inh 17, Arbovirus inh 3, Wee1 degr inh -1, L major viab 74*, CHOP inh 6 and PKD1 kinase inh -9.
For COc1ccc(CCC(=O)O)cc1OC the results were Wee1 degr inh 4 and CHOP inh 8.
For OCCNc1nc(-c2cccnc2)nc2ccccc12 the results were Rad51 HR inh -8, Arbovirus inh 9, Wee1 degr inh -1, L major viab 10, CHOP inh 19 and PKD1 kinase inh -7.
For CCOc1ccc(N2C(=O)CC(Sc3ccccc3C(=O)O)C2=O)c([N+](=O)[O-])c1 (stereo not drawn) the results were Rad51 HR inh 5, Arbovirus inh 5, Wee1 degr inh -2, L major viab -8, CHOP inh 6 and PKD1 kinase inh -3.
`CCc1ccc2oc(-c3cc(N)ccc3Cl)nc2c1` gave Rad51 HR inh 6, Arbovirus inh -17, Wee1 degr inh 2, L major viab -4, CHOP inh 26 and PKD1 kinase inh -5.
